This is an account of results in ChEMBL document CHEMBL1124728, “Small peptide inhibitors of smooth muscle myosin light chain kinase” (J Med Chem, 1990).

Starred links: 1 amine or outer side, 2 acyl side, 3 side chain; linkers in the order of their positions; H or OH if unused. Residues, ends and D or L forms follow the SMILES beside them. *: point of attachment. isoSer(2S) = O=C([C@@H](O)CN[*:1])[*:2]; NHCH2(2-pyridyl) = c1ccc(CN*)nc1; OBn = c1ccc(CO*)cc1

Test [1] deals with Myosin light chain kinase, smooth muscle (Gallus gallus) (UniProt P11799). In words: Inhibition of native form of myosin light chain kinase at from chicken gizzard 100 uM. In short, it runs like this:
(§1)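 Native calmodulin-dependent gizzard MLCK, over 95% homogeneous, with 200 nM calmodulin, 1 mM EGTA and about 200 μM excess free Ca2+. Started with ATP and stopped with HCl; phosphocellulose filter counting. Graphical IC50 from duplicates at four concentrations, or % inhibition at a single concentration.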

Test [2] addresses T1, Myosin light chain kinase, smooth muscle (Gallus gallus, UniProt P11799). In words: Inhibition of calmodulin-independent form of MLCK(myosin light chain kinase) from chicken gizzard. In short, it runs like this:
(§2)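 Chicken gizzard MLCK made calmodulin-independent by limited trypsin digestion. It was started with ATP and stopped with HCl. Phosphate in substrate was counted on phosphocellulose filters. IC50 was read graphically from duplicates at four concentrations and reported as the mean, or as % inhibition at one concentration.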

The target of test [3] is Myosin light chain kinase, smooth muscle (Gallus gallus) (UniProt P11799). Particulars: 1000 uM.
Sequence of Myosin light chain kinase, smooth muscle (Gallus gallus) (P11799 whole entry): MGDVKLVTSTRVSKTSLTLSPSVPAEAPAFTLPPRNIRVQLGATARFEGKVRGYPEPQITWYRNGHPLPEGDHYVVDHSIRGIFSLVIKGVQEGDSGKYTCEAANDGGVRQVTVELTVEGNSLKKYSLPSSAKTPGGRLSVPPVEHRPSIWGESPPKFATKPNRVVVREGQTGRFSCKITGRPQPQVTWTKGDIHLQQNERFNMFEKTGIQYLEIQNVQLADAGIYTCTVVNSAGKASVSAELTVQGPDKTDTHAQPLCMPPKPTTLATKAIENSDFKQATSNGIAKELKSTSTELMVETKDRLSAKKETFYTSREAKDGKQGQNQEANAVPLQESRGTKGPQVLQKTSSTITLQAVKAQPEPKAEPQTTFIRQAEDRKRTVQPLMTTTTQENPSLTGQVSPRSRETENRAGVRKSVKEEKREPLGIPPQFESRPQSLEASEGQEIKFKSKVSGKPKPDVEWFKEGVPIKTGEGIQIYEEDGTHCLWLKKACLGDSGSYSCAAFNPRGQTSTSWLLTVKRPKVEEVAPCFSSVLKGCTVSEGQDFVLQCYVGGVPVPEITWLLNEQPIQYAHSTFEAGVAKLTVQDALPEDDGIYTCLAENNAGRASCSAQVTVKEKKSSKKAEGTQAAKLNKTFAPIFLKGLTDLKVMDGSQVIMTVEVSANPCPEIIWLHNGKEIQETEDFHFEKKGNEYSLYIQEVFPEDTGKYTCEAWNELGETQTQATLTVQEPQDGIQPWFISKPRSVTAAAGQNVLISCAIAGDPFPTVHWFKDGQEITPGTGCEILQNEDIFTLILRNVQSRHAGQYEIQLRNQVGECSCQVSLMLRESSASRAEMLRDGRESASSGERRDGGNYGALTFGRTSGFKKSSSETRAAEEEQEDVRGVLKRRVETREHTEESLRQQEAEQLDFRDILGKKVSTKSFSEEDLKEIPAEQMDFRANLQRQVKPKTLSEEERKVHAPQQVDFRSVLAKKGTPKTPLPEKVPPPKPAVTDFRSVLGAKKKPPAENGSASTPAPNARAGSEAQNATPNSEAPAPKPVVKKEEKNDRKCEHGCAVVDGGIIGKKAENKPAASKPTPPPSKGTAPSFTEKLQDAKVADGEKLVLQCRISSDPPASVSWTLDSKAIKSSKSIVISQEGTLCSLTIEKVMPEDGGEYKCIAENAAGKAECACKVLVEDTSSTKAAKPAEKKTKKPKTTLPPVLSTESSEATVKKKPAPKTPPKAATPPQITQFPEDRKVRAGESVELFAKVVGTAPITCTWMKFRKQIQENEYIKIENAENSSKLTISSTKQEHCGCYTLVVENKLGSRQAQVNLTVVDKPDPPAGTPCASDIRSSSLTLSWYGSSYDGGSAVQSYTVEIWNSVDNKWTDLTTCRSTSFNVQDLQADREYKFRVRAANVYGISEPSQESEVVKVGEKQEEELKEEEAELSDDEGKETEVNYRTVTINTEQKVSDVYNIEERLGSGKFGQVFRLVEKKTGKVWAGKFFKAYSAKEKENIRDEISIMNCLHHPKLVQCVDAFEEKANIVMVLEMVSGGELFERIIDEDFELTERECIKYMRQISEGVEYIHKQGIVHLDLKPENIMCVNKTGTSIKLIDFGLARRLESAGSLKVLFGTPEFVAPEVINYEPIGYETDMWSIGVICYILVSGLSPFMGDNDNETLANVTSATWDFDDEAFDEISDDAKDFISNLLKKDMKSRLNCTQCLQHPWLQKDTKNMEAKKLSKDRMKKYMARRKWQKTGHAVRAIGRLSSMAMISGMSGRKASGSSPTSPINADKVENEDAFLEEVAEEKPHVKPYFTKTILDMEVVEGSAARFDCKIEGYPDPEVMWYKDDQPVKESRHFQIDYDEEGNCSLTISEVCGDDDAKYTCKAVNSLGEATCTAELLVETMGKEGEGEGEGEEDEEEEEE
The target of test [4] is T1, Myosin light chain kinase, smooth muscle. In words: Inhibition of native form of MLCK myosin light chain kinase from chicken gizzard. The procedure, abridged: as §1
Test [5] has the same target. In words: Inhibition of native form of myosin light chain kinase from chicken gizzard. In short, it runs like this: as §1
In test [6] the target is Myosin light chain kinase, smooth muscle (Gallus gallus) (UniProt P11799). In words: Inhibition of calmodulin-independent form of Myosin light chain kinase from chicken gizzard at 100 uM. Particulars: 300 uM, in the assay text read “at 300 uM” for “at 100 uM”. In short, it runs like this:
as §2

Test [7] has the same target. In words: Inhibition of calmodulin-independent form of Myosin light chain kinase from chicken gizzard at 300 uM. The procedure, abridged:
as §2

The target is the same in test [8]. In words: Inhibition of native form of myosin light chain kinase from chicken gizzard 1000 uM. The procedure, abridged: as §1
Test [9] shares this target. In words: Rate of phosphate incorporation by myosin light chain kinase at 50 uM.
For test [10] the target is unchanged. In words: Inhibition of native form of myosin light chain kinase from chicken gizzard at 1000 uM. In short, it runs like this:
as §1

T1 sequence (P11799 whole entry): as above

As a reminder, the inhibition is the share of the control response that was lost under treatment. The low end stands for a response near the control, the high end for a response far below the control. As to `CC(C)[C@H](NC(=O)[C@H](CO)NC(=O)[C@@H](N)CO)C(=O)N[C@@H](Cc1ccccc1)C(=O)N[C@@H](C)C(=O)OCc1ccccc1` (H-SSVFA-OBn), the inhibition in [1] was 15%.
For `CC(C)[C@@H](NC(=O)[C@H](CC(N)=O)NC(=O)[C@@H](N)CO)C(=O)N[C@@H](Cc1ccccc1)C(=O)N[C@@H](C)C(=O)OCc1ccccc1`, the inhibition in [1] was 0%.
A word on the IC50: it is the point on the concentration scale where inhibition reaches its midpoint. High values mean lower potency, low ones higher potency. With `CC(C)[C@H](NC(=O)[C@H](CC(N)=O)NC(=O)[C@@H](N)CO)C(=O)N[C@@H](Cc1ccccc1)C(=O)N[C@@H](C)C(=O)OCc1ccccc1`, the IC50 in test [2] amounted to 21 µM; in test [4], 28 µM. In test [3], this molecule registered a Rate of 0.017 pM/min.
In turn, `CC(C)[C@H](NC(=O)[C@@H](N)CC(N)=O)C(=O)N[C@@H](Cc1ccccc1)C(=O)N[C@@H](C)C(=O)OCc1ccccc1` (H-NVFA-OBn) yielded an IC50 in test [5] of 800 µM.
With `C[C@H](NC(=O)[C@H](Cc1ccccc1)NC(=O)CNC(=O)[C@H](CC(N)=O)NC(=O)[C@@H](N)CO)C(=O)OCc1ccccc1` (H-SNGFA-OBn), in [6], the inhibition came to 17%.
For the molecule `COC(=O)[C@H](C)NC(=O)[C@H](Cc1ccccc1)NC(=O)[C@@H](NC(=O)[C@H](CC(N)=O)NC(=O)[C@@H](N)CO)C(C)C` (H-SNVFA-OMe), the inhibition in [7] came to 0%.
On the same count and under the same terms, then `CC(C)[C@H](NC(=O)[C@H](CC(N)=O)NC(=O)[C@@H](N)CO)C(=O)N[C@@H](Cc1ccccc1)C(=O)N[C@@H](C)C(N)=O` (H-SNVFA-NH2), with 0%.
With `CC(C)[C@H](NC(=O)[C@H](CC(N)=O)NC(=O)CN)C(=O)N[C@@H](Cc1ccccc1)C(=O)N[C@@H](C)C(=O)OCc1ccccc1` (H-GNVFA-OBn), the inhibition in test [1] was 37%.
Regarding `CC(C)[C@H](NC(=O)[C@H](CC(N)=O)NC(=O)[C@@H](N)CO)C(=O)OCc1ccccc1` (H-Ser-Asn-Val-OBn), the inhibition in [8] turned out to be 0%.
The molecule `CC(C)[C@H](NC(=O)[C@H](CC(N)=O)NC(=O)[C@H](CO)NC(=O)[C@@H](NC(=O)[C@H](C)NC(=O)[C@H](CCCN=C(N)N)NC(=O)[C@H](CCC(N)=O)NC(=O)[C@@H]1CCCN1C(=O)[C@H](CCCN=C(N)N)NC(=O)[C@H](CCCCN)NC(=O)[C@@H](N)CCCCN)[C@@H](C)O)C(=O)N[C@@H](Cc1ccccc1)C(=O)N[C@@H](CO)C(N)=O` (H-KKRPQRATSNVFS-NH2) returned a Rate in test [9] of 45 pmol/min.
The molecule `CC(C)[C@H](NC(=O)[C@H](CC(=O)O)NC(=O)[C@@H](N)CO)C(=O)N[C@@H](Cc1ccccc1)C(=O)N[C@@H](C)C(=O)OCc1ccccc1` (H-SDVFA-OBn) returned an inhibition in test [1] of 0%.
`CC(C)[C@H](NC(=O)[C@H](CCC(N)=O)NC(=O)[C@@H](N)CO)C(=O)N[C@@H](Cc1ccccc1)C(=O)N[C@@H](C)C(=O)OCc1ccccc1` (H-SQVFA-OBn) yielded an inhibition in test [1] of 32%.
Turning to `CC(C)[C@H](NC(=O)[C@H](CC(N)=O)NC(=O)[C@@H](N)CO)C(=O)N[C@@H](Cc1ccccc1)C(=O)N[C@@H](C)C(=O)NCc1ccccn1` (H-SNVFA-{NHCH2(2-pyridyl)}), the figures for the inhibition in test [10] and in [6] were 0% and 5%, respectively.
`CC(C)[C@H](N)C(=O)N[C@@H](Cc1ccccc1)C(=O)N[C@@H](C)C(=O)OCc1ccccc1` (H-Val-Phe-Ala-OBn): the IC50 in test [5] was 1000 µM.
`CC(C)[C@H](NC(=O)[C@@H](CC(N)=O)NC(=O)[C@@H](N)CO)C(=O)N[C@@H](Cc1ccccc1)C(=O)N[C@@H](C)C(=O)OCc1ccccc1` came in with an inhibition in test [1] of 0%.
Molecule `CC(C)[C@H](NC[C@H](CC(N)=O)NC(=O)[C@@H](N)CO)C(=O)N[C@@H](Cc1ccccc1)C(=O)N[C@@H](C)C(=O)OCc1ccccc1` returned an inhibition in test [6] of 33%.
With `C[C@H](NC(=O)[C@@H](N)Cc1ccccc1)C(=O)OCc1ccccc1`, the inhibition in [10] worked out at 0%.
On to `CC(C)[C@H](NC(=O)[C@H](CC(N)=O)NC[C@@H](N)CO)C(=O)N[C@@H](Cc1ccccc1)C(=O)N[C@@H](C)C(=O)NCc1ccccc1`, for which the inhibition in test [6] stood at 0%.
For the molecule `CC(C)[C@H](NC(=O)[C@@H](/C=C/[C@@H](N)CO)CC(N)=O)C(=O)N[C@@H](Cc1ccccc1)C(=O)N[C@@H](C)C(=O)NCc1ccccc1`, in [6], the inhibition is 0%.
On the same count and under the same terms, for `CC(C)[C@H](NC(=O)[C@H](CC(N)=O)NC(=O)[C@@H](N)CO)C(=O)N[C@@H](Cc1ccccc1)C(=O)N[C@@H](C)C(=O)O` (H-SNVFA-OH) the value was 0%.
`CC(C)[C@H](NC(=O)[C@H](Cc1c[nH]cn1)NC(=O)[C@@H](N)CO)C(=O)N[C@@H](Cc1ccccc1)C(=O)N[C@@H](C)C(=O)OCc1ccccc1` (H-SHVFA-OBn) had an inhibition in test [1] of 0%.
`CC(C)[C@H](NC(=O)[C@H](CC(N)=O)NC(=O)[C@@H](O)CN)C(=O)N[C@@H](Cc1ccccc1)C(=O)N[C@@H](C)C(=O)OCc1ccccc1` ({isoSer(2S)}-NVFA-OBn) returned an inhibition in test [1] of 14%.
